Measured values from different studies.
CHEK2: Serine/threonine-protein kinase Chk2 (CHEK2, Homo sapiens, UniProt O96017)
CHEK2 R145W: Serine/threonine-protein kinase Chk2 (CHEK2, Homo sapiens, UniProt O96017, R145W)

Cn1c2c(c3ccc(Cl)c(Cl)c31)C(C#N)C(C)(C)NC2=O (stereo not shown)  ΔTm (CHEK2; thermal stability; DSF; 10 µM): 0.2 °C
CCN(CC)CCNC(=O)c1c(C)[nH]c(/C=C2\C(=O)Nc3ccc(F)cc32)c1C  remaining signal (CHEK2; cell-free assay; 0.5 µM): 7.13%
CN([C@@H]1CCc2c(CC(=O)O)c3ccccc3n2C1)S(=O)(=O)c1ccc(F)cc1  remaining binding (CHEK2; cell-free assay; competition with immobilised ligand; 1 µM): 100%
Cc1ccc(C(=O)NCc2ccsc2)cc1C#Cc1cn(C(C)C)c2ncnc(N)c12  activity vs control (CHEK2; enzyme activity; inhibitor; 1 µM): 109%
Cc1ccc(Nc2nccc(N(C)c3ccc4c(C)n(C)nc4c3)n2)cc1S(N)(=O)=O  inhibition (CHEK2 R145W; enzyme activity; inhibitor; 10 µM): 28%
CCCCN(CCCC)C(=O)CN1C[C@H](c2cc(OC)c3c(c2)OCO3)[C@@H](C(=O)O)[C@@H]1CC(C)(C)CCC  remaining binding (CHEK2; cell-free assay; competition with immobilised ligand; 1 µM): 100%
Cn1c2c(c3ccc(Cl)c(Cl)c31)C(C#N)C1(CCNCC1)NC2=O (racemic)  ΔTm (CHEK2; thermal stability; DSF; 10 µM): 0.2 °C
C[C@H](c1ccc(F)cc1)N(Cc1cccc(C(=O)O)c1)C(=O)c1cnc2ccccc2c1  remaining binding (CHEK2; cell-free assay; competition with immobilised ligand; 1 µM): 91%
C[S+]([O-])c1ccc(-c2nc(-c3ccncc3)c(-c3ccc(F)cc3)[nH]2)cc1 (stereo not shown)  remaining signal (CHEK2; cell-free assay; 0.5 µM): 99.6%
CN1CCC2(CC1)NC(=O)c1c(c3ccc(Cl)c(Cl)c3n1C)C2C#N (racemic)  ΔTm (CHEK2; thermal stability; DSF; 10 µM): -0.3 °C
Cc1cnc(NC2CCOCC2)nc1-n1cnc(C(=O)NC(CN)c2cc(F)cc(Cl)c2)c1 (stereo not shown)  remaining activity (Serine/threonine-protein kinase Chk2 (CHEK2, Homo sapiens, UniProt O96017, I157T); enzyme activity; inhibitor; radiometric; 1 µM): 82%
CNC(=O)c1cc(Oc2ccc(NC(=O)Nc3ccc(Cl)c(C(F)(F)F)c3)cc2)ccn1  inhibition (CHEK2; enzyme activity; inhibitor; 10 µM): 6%
O=C1Nc2ccc(Cl)cc2C1=Cc1cc(Cl)c(O)c(Cl)c1  remaining signal (CHEK2; cell-free assay; 0.5 µM): 70.2%
CN([C@@H]1CCc2c(CC(=O)O)c3cc(S(C)(=O)=O)ccc3n2C1)S(=O)(=O)c1ccc(F)cc1  remaining binding (CHEK2; cell-free assay; competition with immobilised ligand; 1 µM): 100%
Cc1cc(NC(=O)c2cccc3cc(-c4cccc5[nH]nc(N)c45)ccc23)ccc1F  activity vs control (CHEK2 R145W; enzyme activity; inhibitor; 0.1 µM): 99%
Cn1c2c(Cl)c(Cl)ccc2c2cc[nH]c(=O)c21  ΔTm (CHEK2; thermal stability; DSF; 10 µM): 0.2 °C
CCCOc1ccc([C@H]2[C@H](C(=O)O)[C@@H](c3ccc4c(c3)OCO4)CN2CC(=O)Nc2c(CC)cccc2CC)cc1  remaining binding (CHEK2; cell-free assay; competition with immobilised ligand; 1 µM): 88%
N#CCCc1ccc2c(c1)-c1[nH]c3ccc([N+](=O)[O-])cc3c1CC(=O)N2  remaining signal (CHEK2; cell-free assay; 0.5 µM): 12.6%
Cn1c2c(c3ccc(Cl)c(Cl)c31)C(C#N)C1(CCCC1)NC2=O (stereo not shown)  ΔTm (CHEK2; thermal stability; DSF; 10 µM): 0 °C
Cc1ccc(NC(=O)c2ccc(C)c(C(F)(F)F)c2)cc1C#Cc1nn(C2CCC(O)CC2)c2ncnc(N)c12 (stereo not shown)  remaining signal (CHEK2; cell-free assay; 10 µM): 111%
C#Cc1cccc(Nc2ncnc3cc(OCCOC)c(OCCOC)cc23)c1  remaining signal (CHEK2; cell-free assay; 0.5 µM): 100%
CC(C)CC(=O)N1CCc2nc(-c3ccc(Br)cc3)nc(N(C)Cc3ccccc3)c2C1  remaining binding (CHEK2; cell-free assay; competition with immobilised ligand; 0.1 µM): 100%
Cn1c2c(Cl)c(Cl)ccc2c2cc(N)[nH]c(=O)c21  ΔTm (CHEK2; thermal stability; DSF; 10 µM): 0.1 °C
COc1cc2nccc(Oc3ccc(NC(=O)Nc4ccc(F)cc4F)c(F)c3)c2cc1OC  ΔTm (CHEK2; thermal stability; DSF; 10 µM): 5 to 10 °C
O=C(N1CCS(=O)(=O)CC1)N1C[C@H](c2ccc(OC(F)(F)F)cc2)C[C@H](c2nc(C3CC3)no2)C1  remaining binding (CHEK2; cell-free assay; competition with immobilised ligand; 1 µM): 100%
CN(C)C1CCN(CC#Cc2nn(C3CCCC3)c3nc(NCc4ccccc4)ncc23)C1 (stereo not shown)  inhibition (CHEK2; enzyme activity; inhibitor; FRET; 0.1 µM): 6%
CS(=O)(=O)N1CCCC(NC(=O)[C@H](CCC2CCCCC2)NC(=O)c2ccc(CNc3ncnc4c3nnn4-c3ccccc3)cc2)C1 (stereo partly shown)  remaining binding (CHEK2; cell-free assay; competition with immobilised ligand; 0.1 µM): 100%
CCN1CCC2(CC1)NC(=O)c1c(c3ccc(Cl)c(Cl)c3n1C)C2C#N (racemic)  ΔTm (CHEK2; thermal stability; DSF; 10 µM): -0.2 °C
